According to ChEMBL document CHEMBL3808312, “Bioactive Constituents of Glycyrrhiza uralensis (Licorice): Discovery of the Effective Components of a Traditional Herbal Medicine” (J Nat Prod, 2016):
The source made the active and inactive calls. The calls are words filed in the database; no cut-off is given here. Peptide text beside a SMILES is read from it. * marks the point of attachment. Cbz = O=C(OCc1ccccc1)*

Assays:
[1] = tested on: SW480; experiment: Cytotoxicity against human SW480 cells assessed as reduction in cell viability after 24 hrs by MTS assay; type: functional, cell-based; settings: SW480, 24 h
In short: (§1)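 Cells seeded at 5 × 10^3/well and cultured overnight, then exposed to compounds for 24 h. Viability read by MTS. Media: SW480 in RPMI1640, A549 in DMEM, MCF7 in MEM. […] Irinotecan positive control.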

[2] = tested on: A549; experiment: Cytotoxicity against human A549 cells assessed as reduction in cell viability after 24 hrs by MTS assay; type: functional, cell-based; settings: A549, 24 h; in short: as §1
[3] = tested on: MCF7; experiment: Cytotoxicity against human MCF7 cells assessed as reduction in cell viability after 24 hrs by MTS assay; type: functional, cell-based; settings: MCF7, 24 h; in short: as §1
[4] = tested on: HepG2; experiment: Cytotoxicity against human HepG2 cells assessed as reduction in cell viability after 24 hrs by MTS assay; type: functional, cell-based; settings: HepG2, 24 h; in short: as §1
[5] = molecular target: T1, Nuclear factor erythroid 2-related factor 2 (Homo sapiens) (UniProt Q16236); experiment: Activation of NRF2 transcription in human HepG2C8 cells at 10 uM after 6 hrs by luciferase reporter gene assay relative to control; type: cell-based
T1 sequence (whole entry): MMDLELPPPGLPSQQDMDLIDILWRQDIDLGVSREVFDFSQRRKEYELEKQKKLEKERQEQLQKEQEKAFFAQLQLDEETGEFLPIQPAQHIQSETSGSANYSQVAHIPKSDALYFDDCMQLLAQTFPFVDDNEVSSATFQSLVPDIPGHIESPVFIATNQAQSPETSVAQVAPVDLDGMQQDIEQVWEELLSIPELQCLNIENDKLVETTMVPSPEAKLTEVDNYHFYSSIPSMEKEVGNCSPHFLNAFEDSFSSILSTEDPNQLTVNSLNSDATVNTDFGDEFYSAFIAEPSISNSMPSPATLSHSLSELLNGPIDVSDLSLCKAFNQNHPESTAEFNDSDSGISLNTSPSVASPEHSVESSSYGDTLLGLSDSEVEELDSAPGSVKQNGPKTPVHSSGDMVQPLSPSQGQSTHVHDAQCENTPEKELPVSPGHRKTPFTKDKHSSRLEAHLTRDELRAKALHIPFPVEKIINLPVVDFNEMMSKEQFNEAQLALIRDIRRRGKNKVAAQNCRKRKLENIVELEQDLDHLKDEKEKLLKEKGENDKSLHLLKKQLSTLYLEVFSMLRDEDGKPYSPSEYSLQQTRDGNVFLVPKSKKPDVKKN
In short: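 Luciferase reporter in HepG2C8 cells, which are HepG2 stably transfected with an Nrf2 luciferase reporter and grown in MEM. Screened at 10 μM, with dose-response over 2.5−40 μM. Activity expressed as fold of control. tBHQ positive control.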

[6] = molecular target: T2, Tyrosine-protein phosphatase non-receptor type 1 (Homo sapiens) (UniProt P18031); experiment: Inhibition of recombinant human PTP1B assessed as hydrolysis of p-nitrophenyl phosphate at 25 uM after 30 mins relative to control
T2 sequence (whole entry): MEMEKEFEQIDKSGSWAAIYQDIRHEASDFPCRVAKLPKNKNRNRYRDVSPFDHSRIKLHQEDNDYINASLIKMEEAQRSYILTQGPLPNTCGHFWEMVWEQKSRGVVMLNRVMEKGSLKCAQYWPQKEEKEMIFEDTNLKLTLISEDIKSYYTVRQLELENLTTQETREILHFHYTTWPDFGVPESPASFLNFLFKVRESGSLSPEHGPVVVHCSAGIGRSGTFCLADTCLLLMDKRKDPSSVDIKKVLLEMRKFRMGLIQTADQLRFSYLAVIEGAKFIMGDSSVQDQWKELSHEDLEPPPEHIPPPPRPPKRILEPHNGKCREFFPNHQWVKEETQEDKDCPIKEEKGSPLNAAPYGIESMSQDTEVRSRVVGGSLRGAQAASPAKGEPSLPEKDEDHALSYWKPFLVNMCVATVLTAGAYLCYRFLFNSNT

[7] = molecular target: T3, Tyrosinase (Homo sapiens) (UniProt P14679); experiment: Inhibition of tyrosinase (unknown origin) using L-tyrosine as substrate assessed as oxidation of L-tyrosine at 20 uM after 15 mins
T3 sequence (whole entry): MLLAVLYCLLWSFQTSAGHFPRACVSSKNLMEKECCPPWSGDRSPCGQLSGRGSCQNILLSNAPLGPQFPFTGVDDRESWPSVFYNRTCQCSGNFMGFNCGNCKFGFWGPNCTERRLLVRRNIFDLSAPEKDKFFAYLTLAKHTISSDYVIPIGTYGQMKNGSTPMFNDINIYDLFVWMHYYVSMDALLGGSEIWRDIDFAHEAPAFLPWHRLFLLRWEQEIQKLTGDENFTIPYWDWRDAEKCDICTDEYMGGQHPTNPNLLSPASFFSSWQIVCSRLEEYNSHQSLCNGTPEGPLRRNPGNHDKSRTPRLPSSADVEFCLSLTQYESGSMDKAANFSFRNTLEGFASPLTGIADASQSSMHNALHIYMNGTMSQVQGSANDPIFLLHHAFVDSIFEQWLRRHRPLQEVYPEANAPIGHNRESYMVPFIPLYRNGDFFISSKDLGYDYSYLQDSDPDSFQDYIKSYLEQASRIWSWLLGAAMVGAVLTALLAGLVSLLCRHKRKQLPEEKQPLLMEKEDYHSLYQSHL
In short: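 Tyrosinase at 333 U/mL (stock) in 45 mM sodium phosphate, pH 6.6, with 2 mM L-tyrosine (stock). Incubated 37 °C for 15 min; oxidation read at 492 nm. Screened at 20 μM; dose-response for IC50. Glyasperin C positive control.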

[8] = tested on: SW480; experiment: Inhibition of NFkappaB transcription in human SW480 cells at 10 uM by luciferase reporter gene assay; type: cell-based
In short: (§2)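 SW480 cells (RPMI1640) stably transfected with an NF-κB luciferase reporter. […] MG132 positive control.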

[9] = (§3) Inhibition of NFkappaB transcription in human SW480 cells at by luciferase reporter gene assay; type: cell-based; in short: as §2
[10] = tested on: SW480; experiment: as §3; type: cell-based; in short: as §2
[11] = tested on: Influenza A virus; experiment: Antiviral activity against Influenza A virus A/WSN/33(H1N1) infected in MDCK cells at 100 uM preincubated with virus for 15 mins followed by cells addition measured at 36 hrs post infection; type: functional, A/WSN/1933(H1N1)
In short: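 MDCK canine kidney cells grown in DMEM and infected with influenza A/WSN/33 (H1N1). Compounds screened at 100 μM. Oseltamivir phosphate served as the positive control.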

[12] = tested on: Influenza A virus; experiment: Antiviral activity against Influenza A virus A/WSN/33(H1N1) infected in dog MDCK cells preincubated with virus for 15 mins followed by cells addition measured at 36 hrs post infection; type: functional, organism-based; settings: A/WSN/1933(H1N1)
[13] = tested on: RAW264.7; experiment: Antiinflammatory activity in mouse RAW264.7 cells assessed as inhibition of LPS-induced nitric oxide production at 10 uM after 24 hrs by Griess assay; type: functional
In short: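 RAW264.7 cells plated at 1.2 × 10^5/well in RPMI1640 and co-treated with compound and 1 μg/mL LPS for 24 h. Nitrite in medium read with Griess reagent (sulfanilamide/naphthylethylenediamine, phosphoric acid) after 15 min at 37 °C, absorbance 540 nm. […] Curcumin positive control.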

## CC(C)=CCc1c(O)cc2occ(-c3ccc(O)c(O)c3)c(=O)c2c1O
[1]
  IC50: 12 µM
[2]
  IC50: 20.3 µM
[3]
  IC50: 7 µM
[4]
  IC50: 6 µM

## COc1c2c(cc3oc(=O)c4c5ccc(O)cc5oc4c13)OC(C)(C)CC2
[5]
  fold change (FC): 3.32

## COc1cc2c(c3oc(=O)c(-c4ccc(O)cc4O)cc13)C(C)(C)C(CO)O2 (stereo not given)
[5]
  fold change (FC): 0.88

## COc1cc2c(c3oc(-c4ccc(O)cc4O)cc13)C(C)(C)C(C)O2 (stereo not given)
[6]
  inhibition: > 90%

## COc1cc(/C=C/C(=O)c2ccc(O)cc2O)ccc1O
[7]
  inhibition: Active

## COc1cc2c(c(OC)c1CC=C(C)C)C1c3ccc(O)cc3OC1(O)CO2 (stereo not given)
[8]
  inhibition: > 30%
[9]
  IC50: 24.6 µM
[10]
  inhibition: Dose-dependent effect

## C=CC(C)(C)c1c(O)cc(OC)c2cc(-c3ccc(O)cc3O)c(=O)oc12
[5]
  fold change (FC): 0.88

## COc1cc2c(c(OC)c1CC=C(C)C)C=C(c1ccc(O)cc1O)CO2
[7]
  inhibition: inactive

## CC(C)=CCc1c(O)c(CC=C(C)C)c2occ(-c3ccc(O)cc3)c(=O)c2c1O
[11]
  Activity: >30%
[6]
  inhibition: > 95%

## COc1c2c(cc3oc(=O)c(-c4ccc(O)cc4O)cc13)OC(C)(C)CC2
[5]
  fold change (FC): 3.49

## CC(C)C[C@@H](C=O)NC(=O)[C@H](CC(C)C)NC(=O)[C@H](CC(C)C)NC(=O)OCc1ccccc1 [MG-132] (Cbz-Leu-Leu-Leu-aldehyde)
[8]
  inhibition: 23%
[9]
  IC50: 29.5 µM
[10]
  inhibition: Dose-dependent effect

## COc1cc2c(c3oc(=O)c(-c4ccc(O)cc4O)cc13)C(C)(C)C(C)O2 (stereo not given)
[5]
  fold change (FC): 0.88

## CC(C)=CCc1c(O)ccc(-c2coc3c(CC=C(C)C)c(O)cc(O)c3c2=O)c1O
[11]
  Activity: >30%
[6]
  inhibition: > 95%

## COc1cc2c(c3oc(=O)c4c5ccc(O)cc5oc4c13)C(C)(C)C(C)O2 (stereo not given)
[5]
  fold change (FC): 0.88

## CC1(C)C=Cc2c(ccc3c2OC[C@@H](c2ccc(O)cc2O)C3)O1 [GLABRIDIN]
[8]
  inhibition: > 30%
[9]
  IC50: 21.4 µM
[10]
  inhibition: Dose-dependent effect

## CCc1c2c(nc3ccc(OC(=O)N4CCC(N5CCCCC5)CC4)cc13)-c1cc3c(c(=O)n1C2)COC(=O)[C@]3(O)CC [IRINOTECAN]
[1]
  IC50: 1.4 µM
[2]
  IC50: 0.8 µM
[3]
  IC50: 0.5 µM
[4]
  IC50: 0.9 µM

## COc1c(CC=C(C)C)c(O)cc2oc(=O)c(-c3ccc(O)cc3O)cc12
[5]
  fold change (FC): 1.72

## COc1ccc2c(c1)OC1C2COC2=CC(=O)CCC21O (stereo not given)
[8]
  inhibition: > 30%
[6]
  inhibition: inactive
[9]
  IC50: 16.9 µM
[10]
  inhibition: Dose-dependent effect

## CC(C)=CCc1cc(-c2oc3cc(O)cc(O)c3c(=O)c2O)cc(O)c1O
[6]
  inhibition: Active

## CC(C)=CCc1cc(-c2oc3cc(O)cc(O)c3c(=O)c2O)ccc1O
[6]
  inhibition: 98%

## CC(C)=CCc1c(O)cc2oc(-c3ccc(O)cc3)c(O)c(=O)c2c1O
[6]
  inhibition: 51%

## COc1cc2oc(=O)c(-c3ccc(O)cc3O)cc2c(OC)c1CC=C(C)C
[5]
  fold change (FC): 0.88

## C[C@H]1O[C@H](O[C@H]2CC(C)(C)C[C@@H]3C4=CC(=O)[C@H]5[C@]6(C)CC[C@@H](O[C@@H]7O[C@H](C(=O)O)[C@@H](O)[C@H](O)[C@H]7O[C@@H]7O[C@H](C(=O)O)[C@@H](O)[C@H](O)[C@H]7O)C(C)(C)[C@H]6CC[C@]5(C)[C@@]4(C)CC[C@]23C)[C@@H](O)[C@@H](O)[C@@H]1O
[12]
  IC50: 39.6 µM
[11]
  Activity: 47%
[5]
  fold change (FC): 1.53

## CC(C)=CCc1cc2c(=O)cc(-c3ccc(O)cc3)oc2cc1O
[6]
  inhibition: Active

## O=C(/C=C/c1ccc(O)cc1)c1ccc(O)cc1O
[7]
  inhibition: Active
[5]
  fold change (FC): 5.88

## C[C@@H]1O[C@@H](c2c(O)c([C@@H]3O[C@H](COC(=O)CC(C)(O)CC(=O)O)[C@@H](O)[C@H](O)[C@H]3O)c3oc(-c4ccc(O)cc4)cc(=O)c3c2O)[C@H](O)[C@H](O)[C@H]1O (stereo not given in full)
[5]
  fold change (FC): 1.5

## COc1cc(O)cc2c1[C@@H]1Oc3c(ccc4c3C=CC(C)(C)O4)[C@@H]1CO2
[8]
  inhibition: > 30%
[9]
  IC50: 25.8 µM
[10]
  inhibition: Dose-dependent effect

## COc1cc2oc(-c3ccc(O)cc3O)cc2c(OC)c1CC=C(C)C
[11]
  Activity: >30%
[6]
  inhibition: > 90%
[13]
  inhibition: inactive

## C[C@]1(C(=O)O)CC[C@]2(C)CC[C@]3(C)C(=CC[C@@H]4[C@@]5(C)CC[C@H](O[C@@H]6O[C@H](C(=O)O)[C@@H](O)[C@H](O)[C@H]6O[C@@H]6O[C@H](C(=O)O)[C@@H](O)[C@H](O)[C@H]6O)[C@](C)(CO)[C@@H]5CC[C@]43C)[C@H]2C1
[12]
  IC50: 39.6 µM
[11]
  Activity: 47%

## O=C1C[C@@H](c2ccc(O)cc2)Oc2cc(O)ccc21
[6]
  inhibition: inactive

## CC1(C)[C@@H](O)CC[C@]2(C)[C@H]3C(=O)C=C4[C@H]5C[C@@](C)(C(=O)O)CC[C@]5(C)CC[C@@]4(C)[C@]3(C)CC[C@@H]12
[11]
  Activity: 58%
[6]
  inhibition: 81%

## COc1c(CC=C(C)C)c(O)cc2oc(=O)c3c4ccc(O)cc4oc3c12
[5]
  fold change (FC): 0.88

## CC1(C)[C@H]2CC[C@@]3(C)[C@@H](C(=O)C=C4[C@@H]5C[C@]6(C)C[C@@H](COC6=O)[C@@]5(C)CC[C@@]43C)[C@]2(C)CC[C@H]1O[C@@H]1O[C@H](C(=O)O)[C@@H](O)[C@H](O)[C@H]1O[C@@H]1O[C@H](C(=O)O)[C@@H](O)[C@H](O)[C@H]1O
[12]
  IC50: 39.6 µM
[11]
  Activity: 47%

## COc1c(-c2ccc(O)cc2)oc2cc(O)c(CC=C(C)C)c(O)c2c1=O
[1]
  IC50: 16.1 µM
[6]
  inhibition: 52%
[2]
  IC50: 23.1 µM
[3]
  IC50: 7.3 µM
[4]
  IC50: 10.8 µM
